Assay outcomes as filed in PubChem BioAssay.
Runt-CBFb FRET = Runt domain-CBFb interaction inhibition. Q01196+Q13951. Cerulean-Runt/Venus-CBFb FRET ratio 530/480, 1 h. inhibition, % at 20 µM. hit rate 0.46% among 220,000. AID 1496;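 active = inhibition over about 50% at 20 µM in the single-dose screen, limit read from the data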;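 note: 0% = DMSO wells and 100% = excess unlabeled CBFb competitor control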
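test system = Cerulean-Runt domain fusion protein, energy donor | probe or stimulus = Venus-CBFb binding partner, 100 nM | incubation = two 1 h room-temperature incubations shielded from light | detection = fluorescence energy transfer, 422 nm excitation, 530/480 nm emission | measure = loss of energy transfer signal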
Runt-SMMHC FRET = inhibitors of human RUNX1 Runt domain binding to CBFb-SMMHC. Cerulean-Runt/Venus-CBFb-SMMHC FRET ratio 530/480, 1 h. inhibition, % at 20 µM. hit rate 0.74% among 220,000. Q01196+Q13951;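 active = mean inhibition across duplicate retests at 20 µM reaching about 50%, limit read from the data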;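 note: 0% = DMSO wells and 100% = wells with excess untagged CBFb-SMMHC; inhibitors lower the FRET ratio by blocking Runt binding to CBFb-SMMHC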
RanGTP-Imp inh = inhibitors of RanGTP-importin-beta interaction, primary screen, biochemical, FRET, CFP-Ran, YFP-importin-beta, homogeneous; hit rate 1.1% among 300,000; AID 2216; cell-free CFP-Ran/YFP-importin-beta FRET ratio; inhibition, % (concentration not given with the values);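 active = more than half of the replicate wells show a fall in the fluorescence ratio signal beyond about 16%, limit read from the data, passing the limit was not always enough; inconclusive = exactly half of the replicate wells pass the set limit; inactive = fewer than half of replicates pass the limit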;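 note: 0% = DMSO wells and 100% = Ran loaded with GDP instead of GTP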
Hck-Nef inh = inhibitors of human Hck kinase activated by Nef. P08631. Recombinant Hck-YEEI plus Nef, Z-Lyte FRET kinase assay. inhibition, % at 20 µM. hit rate 0.68% among 220,000. AID 463187;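 active = Hck-Nef kinase inhibition above about 50%, limit read from the data; inactive = inhibition below that limit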;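 note: 0% = DMSO with Hck plus Nef and 100% = Hck alone without Nef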
Target sequence (P08631 whole entry, looked up): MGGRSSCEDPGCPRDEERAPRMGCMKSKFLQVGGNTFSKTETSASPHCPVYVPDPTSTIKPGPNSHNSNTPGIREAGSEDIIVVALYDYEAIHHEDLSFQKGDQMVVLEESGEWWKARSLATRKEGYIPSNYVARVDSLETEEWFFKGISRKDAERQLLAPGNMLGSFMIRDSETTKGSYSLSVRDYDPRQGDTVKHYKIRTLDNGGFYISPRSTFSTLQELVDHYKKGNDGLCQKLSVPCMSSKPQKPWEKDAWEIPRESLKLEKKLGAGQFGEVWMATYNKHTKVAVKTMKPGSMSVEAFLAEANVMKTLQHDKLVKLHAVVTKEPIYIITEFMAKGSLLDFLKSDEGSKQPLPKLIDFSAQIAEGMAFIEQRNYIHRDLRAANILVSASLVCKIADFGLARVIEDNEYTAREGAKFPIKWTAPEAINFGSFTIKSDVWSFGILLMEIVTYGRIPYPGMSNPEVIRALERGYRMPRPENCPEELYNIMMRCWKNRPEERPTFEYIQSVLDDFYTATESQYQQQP
Starred values were filed as active, the others as inactive; ? = inconclusive; . = no result given. The list is not random: actives were taken first. Their share in the collection is about 1.8%.

SMILES	Runt-CBFb FRET	Runt-SMMHC FRET	RanGTP-Imp inh	Hck-Nef inh
NNc1nc(-c2ccccc2)nc(-c2ccccc2)c1Br	.	.	1	.
Cc1ccnc(SCc2cc(=O)c(OC(=O)c3ccc(Cl)c([N+](=O)[O-])c3)co2)n1	3	-9	3	5
COc1ccc(-c2nnc(SCc3nc4ccccc4c(=O)[nH]3)o2)cc1	-3	-1	-1	26
O=C(CSc1nc2c([nH]c3ccccc32)c(=O)n1-c1ccccc1)N1CCOCC1	9	2	6	-3
C=CCn1c(=N)c(C(=O)OC)cc2c(=O)n3cccc(C)c3nc21	52*	58*	.	.
Cc1nn(Cc2ccc([N+](=O)[O-])cc2)c(=O)n1-c1cccc(Cl)c1	3	-2	20*	2
CCCCCCc1cc2cc(C(=O)NCc3ccccc3)c(=N)oc2cc1O	40	75	146*	11
Cc1cccc(C)c1NC(=O)C1=C(O)c2sccc2N(C)S1(=O)=O	32	59*	46*	27
CC(C)c1nn2c(N)c(/C=C3\C=Nc4ccccc43)c(=O)nc2s1	2	17	?	28
O=C(Nc1cc2c(=O)n(-c3ccc(Oc4ccccc4)cc3)ccc2oc1=O)c1ccccc1	21	62*	?	21
CC1(OC(=O)CCc2ccccc2)C(=O)C=C2C=C(c3ccsc3)OC=C2C1=O (configuration not stated)	3	-12	-11	71*
CCS(=O)(=O)c1nc(S(=O)(=O)c2ccc(Cl)cc2)c(N2CCC(O)CC2)s1	.	.	3	.
O=c1oc2c3c4c(cc2c2c1CCC2)OCCN4CCC3	83*	53*	.	97*
O=C(Nc1ccccc1)c1cnc[nH]1	89*	0	3	3
CCc1ccc(C(C)NC(=O)c2cccs2)cc1 (configuration not stated)	.	.	3	.
COCCCNc1nc2nonc2nc1N1CCN(Cc2cccc(C)c2)CC1	24	82*	0	3
C[C@H](N)c1nnc(SCC(N)=O)o1	3	2	?	18
COc1ccc(OC)c(CCNC(=O)CN2C(=O)CCSc3ccccc32)c1	.	.	3	.
O=C(NCc1ccc(F)cc1)C1CCN(S(=O)(=O)c2ccc(Br)s2)CC1	.	.	-6	.
Cc1ccc(NC(=O)CN2CCOCC2)cc1C	.	.	0	.
Cc1nc2nc(-c3ccc(F)cc3)cn2nc1C	.	.	95*	.
Cc1cccc(Nc2nnc(SC/C(O)=C(\C#N)c3nc4ccccc4[nH]3)s2)c1C	13	47	26*	9
Cc1cc(N2CCOCC2)nc(N)n1	0	0	3	21
O=c1cc(N2CCN(Cc3ccccc3)CC2)[nH]c(=O)n1-c1cccc(C(F)(F)F)c1	6	17	41*	7
Cc1cnc(NC(=O)c2ccc(OCC3CCCO3)cc2)s1 (configuration not stated)	1	1	1	59*
SMILES	Runt-CBFb FRET	Runt-SMMHC FRET	RanGTP-Imp inh	Hck-Nef inh
COCCN(CCOC)Cc1c(O)ccc2c3c(c(=O)oc12)CCC3	44	93*	-2	72*
Cc1cccc(N2CCN(C(=O)c3ccc4nc(-c5ccco5)c(-c5ccco5)nc4c3)CC2C)c1 (configuration not stated)	13	-15	35*	9
O=C(/C=C/Nc1ccc(Oc2ccccc2)cc1)c1ccco1	-17	-32	-6	-8
CC(C)c1ccc(C2NC(=O)c3ccccc3O2)cc1 (configuration not stated)	.	.	-2	.
CC(C)C(=O)Nc1sc2c(c1C(N)=O)CCN(Cc1ccccc1)C2	.	.	134*	.
COc1ccccc1N/N=C/c1c(CO)cnc(C)c1O	-1	7	2	3
Cc1ccc(N=C2S/C(=C\c3cn(CC(=O)O)c4ccccc34)C(=O)N2C)cc1	-10	-16	-7	10
O=S(=O)(Nc1nc2ccccc2nc1N1CCc2ccccc2C1)c1ccc(Cl)cc1	-1	8	-6	4
CN1CC=C2C(C#N)=C(N)C(C#N)(C#N)[C@H](c3cccc(Cl)c3)C2C1 (some centres not stated)	34	58*	45*	14
FC(F)(F)c1cc(-c2cccs2)nc2cc(-c3cccs3)nn12	-5	-32	43*	15
CCCCN(C(=O)C1CC(=O)N(c2ccc(OC)cc2OC)C1)c1c(N)n(CC(C)C)c(=O)[nH]c1=O (configuration not stated)	.	.	-2	.
CCCC1=C(C(=O)OCC)C(c2cccs2)C(C#N)=C(N)O1 (configuration not stated)	5	6	30*	0
O=C(NC1CC(=O)N(c2ccccc2)C1)C1CC1 (configuration not stated)	.	.	-2	.
